OX1R antag-1: antagonists of human orexin 1 receptor (OX1R). Orexin/Hypocretin receptor type 1 (Homo sapiens), O43613. OX1R-expressing cells, FRET antagonist read-out. inhibition, % at 6.6 µM. actives 1.8% (n = 330,000). AID 485270, 2010; in the data active means inhibition mostly above about 38%, no sharp cut-off; inactive means mostly below about 40%
GalR3 antag: GalR3 antagonists in HEK293 cells, primary screen, cell-based, fluorescence readout; Galanin receptor type 3 (Homo sapiens), O60755; HEK293 GalR3-CNG cAMP membrane potential fluorescence; galR3 body fused to GalR1 C-terminus; inhibition, % at 3 µM; actives 0.44% (n = 360,000);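 active means inhibition above the screen-wide average plus 3 SD, cut at about 13% in these data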;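 further: forskolin and galanin both at EC90 stimulate the cells; cAMP rise reported by CNG channel membrane potential dye signal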
Target sequence (O60755 1-299 limits assumed): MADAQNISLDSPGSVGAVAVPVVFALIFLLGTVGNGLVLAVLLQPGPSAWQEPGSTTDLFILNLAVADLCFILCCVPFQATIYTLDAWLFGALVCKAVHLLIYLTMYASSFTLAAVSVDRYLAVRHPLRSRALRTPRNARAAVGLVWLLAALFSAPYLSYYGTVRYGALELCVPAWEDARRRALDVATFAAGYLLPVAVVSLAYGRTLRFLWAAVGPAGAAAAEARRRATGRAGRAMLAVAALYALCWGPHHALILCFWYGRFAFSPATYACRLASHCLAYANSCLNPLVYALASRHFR
OX1R antag-2: OX1R (HCRTR1) antagonists, primary screen, fluorescence, CHO/OX1R cells, Fluo-8 calcium, orexin A; actives 0.43% (n = 330,000); Fluo-8 calcium fluorescence; inhibition, % at 5 µM; AID 434989, 2010;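 active means inhibition above its plate's threshold, mean inhibition of all tested compounds on the plate plus 3 SD, cut at about 37% in these data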
TAAR1 agonist: human TAAR1 agonists, primary screen, Fluo-8 calcium fluorescence, CHO RD-HGA16 cells; Trace amine-associated receptor 1 (Homo sapiens), Q96RJ0; vehicle wells 0%, saturating PEA agonist 100%; activation, % at 3 µM; actives 0.99% (n = 360,000); AID 624467, 2012;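 active means activation above the mean activation of all test compounds in the run plus 3 SD, cut at about 38% in these data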
Target sequence (Q96RJ0 whole entry, looked up): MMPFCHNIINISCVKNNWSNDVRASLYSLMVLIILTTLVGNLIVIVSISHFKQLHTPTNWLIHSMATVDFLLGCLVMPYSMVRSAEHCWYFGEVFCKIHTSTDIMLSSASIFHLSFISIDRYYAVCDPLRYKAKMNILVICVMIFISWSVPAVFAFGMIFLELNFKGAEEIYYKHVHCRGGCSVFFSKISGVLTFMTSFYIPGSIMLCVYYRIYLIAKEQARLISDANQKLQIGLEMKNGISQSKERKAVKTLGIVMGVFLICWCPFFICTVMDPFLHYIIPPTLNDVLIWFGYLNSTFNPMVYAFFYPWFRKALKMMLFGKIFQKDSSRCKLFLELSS
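Signal – calcium-sensitive Fluo-8 signal, excitation 470-495, emission 515-575 nm · System – RD-HGA16 (CHO) cells co-expressing Gα16 and hTAAR1 · Incubation – 17-24 h seeding, 75 min 37 °C dye, 30 min RT · Compound dosing – 3 µM single concentration · Repeats – no replicates (n 1)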
CHO parental Ca: ATP-evoked calcium signal inhibitors, parental CHO, primary screen, counter-screen for OX1R antagonist project, cell-based, fluorescence, Fluo-8 calcium dye; inhibition, % at 5.6 µM; actives 0.63% (n = 330,000); AID 463079, 2010; parental CHO-K1, ATP-induced calcium, Fluo-8 fluorescence;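 active means inhibition above that plate's mean sample inhibition plus 3 SD, cut at about 26% in these data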
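Test system: untransfected parental CHO cell line; also added: ATP stimulus; dosing: 5.6 µM, single dose; signal: calcium-sensitive Fluo-8 fluorescence; measure: percent inhibition of ATP-evoked calcium rise, normalized to controls; benchmarks: low control ATP plus DMSO, high control DMSO only; replication: one well per compound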
TAAR1 antag: human TAAR1 antagonists, primary screen, Fluo-8 calcium fluorescence, CHO RD-HGA16 cells | antagonist | actives 1.5% (n = 360,000) | AID 624466, 2012 | inhibition, % at 3 µM;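 active means inhibition above a per-plate cutoff, the mean inhibition of test compounds on that plate plus 3 SD, cut at about 49% in these data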
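Material: CHO RD-HGA16 cells bearing hTAAR1; compound dosing: one-point dosing, 3 µM nominal final; schedule: dye loading 75 min at 37 °C, then 30 min room temperature; measured by: calcium fluorescence with Fluo-8; control set: vehicle and agonist controls; replication: n of 1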
nonsel antag count: nonselective antagonists in TAAR1 counter-screen cells, counter-screen for hTAAR1 antagonist project, cell-based, fluorescence, calcium; inhibition, % at 3 µM; actives 77% (n = 2,400); counterscreen cell line, antagonist mode; shares compounds with TAAR1 antag; in the data active means inhibition above about 22%;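 further: CHO-Ga16 host cells stimulated with ATP at an EC80 level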
TAAR1 antag conf: human TAAR1 antagonists, retest of hits, confirmation, cell-based, fluorescence; inhibition, % at 3 µM; AID 651785, 2012; TAAR1-expressing cells, fluorescence antagonist read-out; actives 40% (n = 2,400); shares compounds with TAAR1 antag; in the data active means inhibition above about 49%;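 further: CHO-Ga16 host cells challenged with agonist PEA near its EC80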
Ga16 nonsel ag: calcium activation in Ga16-expressing cells, counter-screen for TAAR1 antagonist project, cell-based, fluorescence | shares compounds with TAAR1 antag | agonist counterscreen | activation, % at 3 µM | actives 18% (n = 2,400) | AID 651953, 2012; in the data active means activation above about 12%
TAAR1 ag count: TAAR1 activation by candidate antagonists – cell-based, fluorescence, counter-screen for TAAR1 antagonist project; shares compounds with TAAR1 antag; hTAAR1 cell line, agonist mode; activation, % at 3 µM; actives 2% (n = 2,400); in the data active means activation above about 37%;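 further: CHO cells stably expressing TAAR1 with calcium dye readout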
Hits are given with their value; n = inactive; x = no result given. In the library only some 4.2% were active in any assay of this set; here they are far more common.

SMILES	OX1R antag-1	GalR3 antag	OX1R antag-2	TAAR1 agonist	CHO parental Ca	TAAR1 antag	nonsel antag count	TAAR1 antag conf	Ga16 nonsel ag	TAAR1 ag count
CCc1ccccc1S(=O)(=O)Cc1ccc(C(=O)N2CCN(c3ccccc3OC)CC2)o1	n	n	n	n	n	72	29	50	18	38
COc1ccc(C(=O)N/N=C(\c2ccccc2)c2ccccn2)cc1	n	n	n	n	n	n	x	x	x	x
COc1ccccc1/C=C/C(=O)Nc1cccc(S(=O)(=O)N2CCOCC2)c1	n	n	n	n	n	59	24	n	n	n
CC(C)N(Cc1ccccc1)C(=S)NC(=O)C1(C)CC1(Cl)Cl (configuration not stated)	n	n	n	n	n	n	x	x	x	x
CC(C)CN(CC(C)C)S(=O)(=O)N1CCC(C(=O)NCCc2ccc(Cl)cc2)CC1	n	n	n	n	n	49	32	53	n	n
CCn1c(SCC(=O)Nc2ccc3c(c2)OCCO3)nnc1-c1ccccn1	n	n	n	n	n	n	x	x	x	x
Cc1ccccc1Cn1cccc1/C=C1/C(=N)N2C=CSC2=NC1=O	n	n	n	n	n	62	32	n	n	n
Cc1ccc(Nc2nnc(SCC(=O)Nc3ccc(S(=O)(=O)N4CCOCC4)cc3)s2)cc1	n	n	n	n	n	n	x	x	x	x
CCCCC(=O)NC(N1CCCCC1)C(Cl)(Cl)Cl (configuration not stated)	n	n	n	n	n	n	x	x	x	x
C/C(=N\NC(=O)COc1ccccc1F)c1cc2ccccc2o1	n	n	n	n	n	n	x	x	x	x
O=C(O)c1ccc(COc2ccccc2C=C2C(=O)c3ccccc3C2=O)cc1	n	n	n	n	n	75	37	54	n	n
CN(C)S(=O)(=O)n1cc(/C=C(\NC(=O)c2ccccc2Cl)C(=O)NCCN2CCOCC2)c2ccccc21	n	n	n	n	n	73	24	n	n	n
COc1ccc(N(C)S(=O)(=O)c2cccc(C(=O)Nc3nc(C)c(C(C)=O)s3)c2)cc1	n	n	n	n	n	61.7	38.3	56.5	14.7	n
CC(CN1CCOCC1)OC(=O)Cc1ccc(Cl)cc1 (configuration not stated)	n	n	n	n	n	n	x	x	x	x
Cc1ccccc1Cn1nc(C)c(NC(=O)c2sc3ccccc3c2Cl)c1C	n	n	n	n	n	55	26	n	n	n
O=C(C(Sc1ccccc1)c1ccccc1)N1CCN(c2ccccc2F)CC1 (configuration not stated)	n	n	n	n	n	50	n	n	n	n
CN(Cc1cccc2cnccc12)C(=O)c1cc(COc2ccc(F)cc2F)on1	x	n	x	n	x	n	x	x	x	x
CC(C)=N/N=C1/NC(=O)C(c2ccc(Cl)cc2)S1 (configuration not stated)	x	n	x	n	x	54.6	n	n	n	n
COc1ccc(CCN2C(=O)c3[nH]nc(-c4ccccc4O)c3C2c2cccc(Cl)c2)cc1 (configuration not stated)	n	n	n	n	n	59	n	n	n	n
Cc1nc(-c2cccc(NC(=O)COc3ccc(Cl)cc3)c2)cs1	x	n	x	n	x	55	30	n	n	n
COc1cc(-c2cc3nc4ccccc4n3c(N)c2C#N)cc(OC)c1OC	n	n	n	n	n	90	34	53	n	n
O=C(CN(c1ccc2c(c1)OCCO2)S(=O)(=O)c1ccccc1)NCc1ccc(Cl)cc1	n	n	n	n	n	75	26	62	n	n
CCCCc1nc(NCCNC(=O)c2ccccc2)c(C#N)c2c1CSC(C)(C)C2	n	n	n	n	n	68	30	52	n	n
CCOc1cc2c(cc1OC)C(c1cccc([N+](=O)[O-])c1)NCC2 (configuration not stated)	n	n	n	n	n	105.7	n	n	n	n
COc1ccc(N2C(=O)Cc3ccccc3C2=O)cc1	n	n	n	n	n	n	x	x	x	x
SMILES	OX1R antag-1	GalR3 antag	OX1R antag-2	TAAR1 agonist	CHO parental Ca	TAAR1 antag	nonsel antag count	TAAR1 antag conf	Ga16 nonsel ag	TAAR1 ag count
COCCn1c(SCC(=O)Nc2ccc3c(c2)OCCO3)nnc1-c1ccncc1	n	n	n	n	n	n	x	x	x	x
O=C(C1CCCN(c2ncnc3c2nc2n3CCCCC2)C1)N1CCN(c2ccccc2)CC1 (configuration not stated)	n	n	n	n	n	52	23	n	n	n
Cc1ccc(C)c(S(=O)(=O)N2CCCOC2CNC(=O)C(=O)NCCC2=CCCCC2)c1 (configuration not stated)	n	n	n	n	n	n	x	x	x	x
COc1ccc(CCNCc2ccccc2N2CCCC2)cc1	n	n	n	n	n	n	x	x	x	x
O=C(COC(=O)c1ccc(NS(=O)(=O)c2cccs2)cc1O)NC1CCCCC1	n	n	n	n	n	n	x	x	x	x
COc1ccc(CNC(=O)CN2CCN(c3ccccc3)CC2)cc1	n	n	n	n	n	n	x	x	x	x
O=C(CSc1nnc(Nc2ccccc2)s1)Nc1ccc(S(=O)(=O)N2CCOCC2)cc1	n	n	n	n	n	57	36	n	n	n
O=C(NCc1ccccc1)c1cc2ccccc2oc1=O	n	n	n	n	n	n	x	x	x	x
CC(=O)Nc1ccc(S(=O)(=O)N2CCCC2C(=O)Nc2ccc(F)cc2)cc1 (configuration not stated)	n	n	n	n	n	n	x	x	x	x
COc1cc(OC)c2c(-c3ccccc3)cc(=O)oc2c1C(CCN1CCCCC1)c1ccc(N(C)C)cc1 (configuration not stated)	n	x	n	x	n	x	x	x	x	x
CN(C)C(=O)CSc1nnc(-c2ccco2)n1-c1ccccc1	x	n	x	n	x	n	x	x	x	x
Cc1ccc(NS(=O)(=O)c2cccc(C(=O)N3CCOCC3)c2)cc1	n	n	n	n	n	n	x	x	x	x
